# ChEMBL document CHEMBL4422632, “Design of Novel Inhibitors of Human Thymidine Phosphorylase: Synthesis, Enzyme Inhibition, in Vitro Toxicity, and Impact on Human Glioblastoma Cancer” (J Med Chem, 2019)
# pIC50: −log10 of the molar value. Active and inactive are the calls of the source. The rule behind the calls is not given here.
# Assays:
# [1] = Cytotoxicity against human HepG2 cells assessed as cell viability at 25 uM after 72 hrs by neutral red uptake-based assay relative to control; conditions: read-out: Activity
# How it was run: (§1)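 Cells grown in DMEM with 10% FBS at 37 °C, 5% CO₂; seeded 2 x 10³ cells/well, adhered 24 h, then exposed 72 h. MTT: 1 mg/mL for 3 h, formazan in DMSO, absorbance 595 nm. NRU: neutral red 25 µg/mL in serum-free medium for 3 h, desorbed in ethanol:acetic acid:water. Viability as % of untreated control; mean ± SEM of three to five independent experiments in triplicate.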
# [2] = Cytotoxicity against human HepG2 cells assessed as cell viability at 500 uM after 72 hrs by MTT assay relative to control; format: cell-based; conditions: read-out: Activity; how it was run: as §1
# [3] = Cytotoxicity against human HepG2 cells assessed as cell viability at 50 uM after 72 hrs by neutral red uptake-based assay relative to control; conditions: read-out: Activity; how it was run: as §1
# [4] = Cytotoxicity against human HepG2 cells assessed as cell viability at 250 uM after 72 hrs by neutral red uptake-based assay relative to control; conditions: read-out: Activity; how it was run: as §1
# [5] = Cytotoxicity against African green monkey Vero cells assessed as cell viability at 25 uM after 72 hrs by MTT assay relative to control; format: cell-based; conditions: chlorocebus sabaeus, read-out: Activity; how it was run: as §1
# [6] = Cytotoxicity against African green monkey Vero cells assessed as cell viability at 500 uM after 72 hrs by neutral red uptake-based assay relative to control; conditions: chlorocebus sabaeus, read-out: Activity; how it was run: as §1
# [7] = Cytotoxicity against human HaCaT cells assessed as cell viability at 50 uM after 72 hrs by MTT assay relative to control; format: cell-based; conditions: read-out: Activity; how it was run: as §1
# [8] = Cytotoxicity against human HaCaT cells assessed as cell viability at 500 uM after 72 hrs by MTT assay relative to control; format: cell-based; conditions: read-out: Activity; how it was run: as §1
# [9] = Cytotoxicity against human HaCaT cells assessed as cell viability at 1000 uM after 72 hrs by MTT assay relative to control; format: cell-based; conditions: read-out: Activity; how it was run: as §1
# [10] = Cytotoxicity against human HaCaT cells assessed as cell viability at 25 uM after 72 hrs by neutral red uptake-based assay relative to control; conditions: read-out: Activity; how it was run: as §1
# [11] = Cytotoxicity against human HaCaT cells assessed as cell viability at 250 uM after 72 hrs by neutral red uptake-based assay relative to control; conditions: read-out: Activity; how it was run: as §1
# [12] = Cytotoxicity against human HaCaT cells assessed as cell viability at 500 uM after 72 hrs by neutral red uptake-based assay relative to control; conditions: read-out: Activity; how it was run: as §1
# [13] = Cytotoxicity against mouse RAW264.7 cells assessed as cell viability at 25 uM after 72 hrs by MTT assay relative to control; format: cell-based; conditions: read-out: Activity
# How it was run: (§2)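 Cells kept in DMEM with 10% heat-inactivated FBS, 1% penicillin-streptomycin and 0.1% fungizone at 37 °C, 5% CO₂. U-87 MG seeded at 2 x 10^3 cells/well, RAW 264.7 at 5 x 10^2, adhered 24 h, then exposed 72 h. MTT: 1 mg/mL for 3 h, formazan in DMSO, A595. NRU: 25 μg/mL dye, 3 h, ethanol:acetic acid:water desorb. Untreated wells = 100%; three to five independent experiments in triplicate.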
# [14] = Cytotoxicity against mouse RAW264.7 cells assessed as cell viability at 25 uM after 72 hrs by neutral red uptake-based assay relative to control; conditions: read-out: Activity; how it was run: as §2
# [15] = Cytotoxicity against mouse RAW264.7 cells assessed as cell viability at 50 uM after 72 hrs by neutral red uptake-based assay relative to control; conditions: read-out: Activity; how it was run: as §2
# [16] = Cytotoxicity against mouse RAW264.7 cells assessed as cell viability at 100 uM after 72 hrs by neutral red uptake-based assay relative to control; conditions: read-out: Activity; how it was run: as §2
# [17] = Cytotoxicity against mouse RAW264.7 cells assessed as cell viability at 1000 uM after 72 hrs by neutral red uptake-based assay relative to control; conditions: read-out: Activity; how it was run: as §2
# [18] = Cytotoxicity against human U87MG cells assessed as cell viability at 250 uM after 72 hrs by MTT assay relative to control; format: cell-based, U-87MG ATCC; conditions: read-out: Activity; how it was run: as §2
# [19] = Cytotoxicity against human U87MG cells assessed as cell viability at 500 uM after 72 hrs by MTT assay relative to control; format: cell-based, U-87MG ATCC; conditions: read-out: Activity; how it was run: as §2
# [20] = Cytotoxicity against human U87MG cells assessed as cell viability at 250 uM after 72 hrs by neutral red uptake-based assay relative to control; parameters: species or system U-87MG ATCC; conditions: read-out: Activity; how it was run: as §2
# [21] = Cytotoxicity against human U87MG cells assessed as cell viability at 500 uM after 72 hrs by neutral red uptake-based assay relative to control; parameters: species or system U-87MG ATCC; conditions: read-out: Activity; how it was run: as §2
# Cytochrome P450 2C9 = Cytochrome P450 2C9 (Homo sapiens, UniProt P11712); assay: Inhibition of CYP2C9 in human liver microsomes by HPLC-MS/MS analysis; format: ADME
# Cytochrome P450 2C9, sequence (P11712 whole entry): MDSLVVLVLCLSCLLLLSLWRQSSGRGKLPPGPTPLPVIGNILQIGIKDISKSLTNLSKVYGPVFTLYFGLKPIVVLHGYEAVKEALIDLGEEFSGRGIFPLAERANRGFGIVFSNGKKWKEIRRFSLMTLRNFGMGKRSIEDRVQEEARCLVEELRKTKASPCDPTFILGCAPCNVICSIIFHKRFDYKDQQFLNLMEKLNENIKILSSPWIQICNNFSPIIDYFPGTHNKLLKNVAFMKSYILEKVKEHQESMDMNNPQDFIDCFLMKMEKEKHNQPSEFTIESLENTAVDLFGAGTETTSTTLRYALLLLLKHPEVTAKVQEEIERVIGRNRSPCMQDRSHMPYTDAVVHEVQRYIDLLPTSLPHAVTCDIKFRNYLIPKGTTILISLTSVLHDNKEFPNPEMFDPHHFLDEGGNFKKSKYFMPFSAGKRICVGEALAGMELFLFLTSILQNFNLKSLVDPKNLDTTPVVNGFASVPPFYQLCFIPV
# Cytochrome P450 2C19 = Cytochrome P450 2C19 (Homo sapiens, UniProt P33261); assay: Inhibition of CYP2C19 in human liver microsomes by HPLC-MS/MS analysis; format: ADME
# Cytochrome P450 2C19, sequence (P33261 whole entry): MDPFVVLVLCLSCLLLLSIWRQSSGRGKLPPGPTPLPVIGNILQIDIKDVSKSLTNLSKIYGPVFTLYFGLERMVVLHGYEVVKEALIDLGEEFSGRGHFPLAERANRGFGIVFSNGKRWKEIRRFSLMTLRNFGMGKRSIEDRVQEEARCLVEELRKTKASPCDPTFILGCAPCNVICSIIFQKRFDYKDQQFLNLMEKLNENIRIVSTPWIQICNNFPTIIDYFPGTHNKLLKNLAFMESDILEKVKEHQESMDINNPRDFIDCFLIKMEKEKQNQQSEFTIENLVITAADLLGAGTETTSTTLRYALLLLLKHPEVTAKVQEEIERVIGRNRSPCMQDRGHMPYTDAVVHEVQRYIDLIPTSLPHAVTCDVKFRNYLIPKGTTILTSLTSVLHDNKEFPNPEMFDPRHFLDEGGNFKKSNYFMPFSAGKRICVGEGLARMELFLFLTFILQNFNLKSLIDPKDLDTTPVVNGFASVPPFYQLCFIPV
# Cytochrome P450 2D6 = Cytochrome P450 2D6 (Homo sapiens, UniProt P10635); assay: Inhibition of CYP2D6 in human liver microsomes by HPLC-MS/MS analysis; format: ADME
# Cytochrome P450 2D6, sequence (P10635 whole entry): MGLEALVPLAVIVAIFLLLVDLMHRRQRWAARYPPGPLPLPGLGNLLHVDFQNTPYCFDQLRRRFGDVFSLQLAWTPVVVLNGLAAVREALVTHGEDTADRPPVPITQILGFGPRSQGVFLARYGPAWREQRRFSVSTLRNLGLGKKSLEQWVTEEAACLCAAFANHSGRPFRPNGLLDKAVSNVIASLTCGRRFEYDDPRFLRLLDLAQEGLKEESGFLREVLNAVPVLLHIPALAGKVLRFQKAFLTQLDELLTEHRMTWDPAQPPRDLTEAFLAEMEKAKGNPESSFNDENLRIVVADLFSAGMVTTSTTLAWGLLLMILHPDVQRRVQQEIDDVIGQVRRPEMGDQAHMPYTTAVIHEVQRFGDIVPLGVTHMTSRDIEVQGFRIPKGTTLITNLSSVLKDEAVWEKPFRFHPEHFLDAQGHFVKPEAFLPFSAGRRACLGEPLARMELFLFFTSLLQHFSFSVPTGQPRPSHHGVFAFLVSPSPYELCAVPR
# [22] = Tmax in CF1 mouse at 50 mg/kg, ip by non-compartmental analysis; format: ADME, organism-based; conditions: in vivo
# [23] = Elimination half life in CF1 mouse at 50 mg/kg, ip by non-compartmental analysis; format: ADME, organism-based; conditions: in vivo
# U-87 MG [24] = assay: Antitumor activity against human U87MG cells xenografted in BALB/c nude mouse assessed as tumor growth inhibition 50 mg/kg/day, ip administered for 14 days co-treated with temozolamide; format: functional, organism-based; conditions: U-87MG ATCC
# How it was run: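 5 x 10⁵ U-87 MG cells implanted subcutaneously in right flank of male BALB/c nude mice; at about 50 mm³, randomized to saline or ip 50 mg/kg/day, with temozolomide 50 mg/kg/day in the combination arm, for 14 days. Relative tumor volume = volume on day / day 0; TGI on day 14 = [1 − RTV treated/RTV control] x 100. Two-way ANOVA with Bonferroni.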
# U-87 MG [25] = assay: Anti-angiogenic activity in tumor of human U87MG cells xenografted in nude BALB/c mouse assessed as reduction in VEGF staining at 50 mg/kg, ip administered for 14 days by immunohistochemistry; format: functional, organism-based; conditions: U-87MG ATCC
# How it was run: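 Male nude mice bearing subcutaneous right-flank xenografts of 5 x 10⁵ U-87 MG cells; dosing began at about 50 mm³ tumors, ip daily for 14 days. Tumors formalin-fixed, paraffin sections 3 µm; citrate pH 6 antigen retrieval at 95-98 °C; primary antibody overnight at 4 °C, HRP secondary, DAB. Positive area quantified by optical density at x200, 4 images per tumor; mean ± SEM, one-way ANOVA with Dunnett.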
# U-87 MG [26] = assay: Induction of apoptosis in human U87MG cells xenografted in BALB/c nude mouse assessed as caspase-3 levels at 50 mg/kg, ip after 14 days by immunohistochemistry; format: functional, organism-based; conditions: U-87MG ATCC
# How it was run: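 Male BALB/c nude mice implanted subcutaneously with 5 x 10⁵ U-87 MG cells in the right flank. Treated IP at 50 mg/kg/day for 14 days, with saline controls, starting once tumors reached about 50 mm³. Tumors fixed in formaldehyde and cut at 3 µm. Citrate pH 6 antigen retrieval.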
# Cytochrome P450 2E1 = Cytochrome P450 2E1 (Homo sapiens, UniProt P05181); assay: Inhibition of CYP2E1 in human liver microsomes by HPLC-MS/MS analysis; format: ADME
# Cytochrome P450 2E1, sequence (P05181 whole entry): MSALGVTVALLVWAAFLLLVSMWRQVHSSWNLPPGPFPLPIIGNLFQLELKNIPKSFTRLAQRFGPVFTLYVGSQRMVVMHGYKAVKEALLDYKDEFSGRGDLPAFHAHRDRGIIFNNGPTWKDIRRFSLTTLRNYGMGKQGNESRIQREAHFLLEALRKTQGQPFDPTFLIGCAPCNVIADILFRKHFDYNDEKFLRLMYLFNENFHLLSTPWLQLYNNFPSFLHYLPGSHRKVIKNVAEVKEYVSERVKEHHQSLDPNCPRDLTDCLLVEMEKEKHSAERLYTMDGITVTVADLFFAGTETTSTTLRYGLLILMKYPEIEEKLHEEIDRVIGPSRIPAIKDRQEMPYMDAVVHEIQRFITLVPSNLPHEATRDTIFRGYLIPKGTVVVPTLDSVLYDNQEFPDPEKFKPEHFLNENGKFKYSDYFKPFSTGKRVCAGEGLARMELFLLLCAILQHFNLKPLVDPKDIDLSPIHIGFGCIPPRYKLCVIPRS
compound,measurement,setting,value
O=c1[nH]c(CNC(CO)CO)c(I)c(=O)[nH]1,"viability at 72 h, 25 µM",[1],102%
same,"viability at 72 h, 500 µM",[2],94%
same,"viability at 72 h, 50 µM",[3],103%
same,"viability at 72 h, 250 µM",[4],98%
same,"viability at 72 h, 25 µM",[5],101%
same,"viability at 72 h, 500 µM",[6],90%
same,"viability at 72 h, 50 µM",[7],95%
same,"viability at 72 h, 500 µM",[8],93%
same,"viability at 72 h, 1000 µM",[9],81%
same,"viability at 72 h, 25 µM",[10],100%
same,"viability at 72 h, 250 µM",[11],100%
same,"viability at 72 h, 500 µM",[12],95%
same,"viability at 72 h, 25 µM",[13],103%
same,"viability at 72 h, 25 µM",[14],105%
same,"viability at 72 h, 50 µM",[15],102%
same,"viability at 72 h, 100 µM",[16],97%
same,"viability at 72 h, 1000 µM",[17],48%
same,"viability at 72 h, 250 µM",[18],97%
same,"viability at 72 h, 500 µM",[19],89%
same,"viability at 72 h, 250 µM",[20],98%
same,"viability at 72 h, 500 µM",[21],93%
same,pIC50,Cytochrome P450 2C9,< 4.00
same,pIC50,Cytochrome P450 2C19,< 4.00
same,pIC50,Cytochrome P450 2D6,< 4.00
same,Tmax,[22],4.8 min
same,beta t1/2,[23],30 min
same,TGI,U-87 MG [24],Active
same,Activity,U-87 MG [25],Active
same,Activity,U-87 MG [26],inactive
same,pIC50,Cytochrome P450 2E1,< 4.00
